According to ChEMBL document CHEMBL1144264, “Structure-activity relationship studies on ortho-substituted cinnamic acids, a new class of selective EP(3) antagonists” (Bioorg Med Chem Lett, 2005):

Tests used:
[1] = target: T1, Prostaglandin E2 receptor EP3 subtype (Homo sapiens, UniProt P43115); assay: Binding affinity for human prostanoid EP3 receptor
T1 sequence (P43115 whole entry): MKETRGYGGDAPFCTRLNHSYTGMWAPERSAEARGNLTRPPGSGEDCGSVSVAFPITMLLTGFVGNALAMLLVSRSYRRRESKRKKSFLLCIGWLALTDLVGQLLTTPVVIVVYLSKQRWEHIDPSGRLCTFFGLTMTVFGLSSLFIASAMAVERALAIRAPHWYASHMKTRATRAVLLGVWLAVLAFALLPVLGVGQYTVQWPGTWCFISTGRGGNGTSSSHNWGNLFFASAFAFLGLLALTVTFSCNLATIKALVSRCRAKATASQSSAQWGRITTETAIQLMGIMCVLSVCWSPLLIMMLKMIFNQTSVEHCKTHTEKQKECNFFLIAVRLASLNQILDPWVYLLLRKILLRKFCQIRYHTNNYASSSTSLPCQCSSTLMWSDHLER

[2] = target: Prostaglandin E2 receptor EP4 subtype (Homo sapiens, UniProt P35408); assay: Binding affinity for human prostanoid EP4 receptor
[3] = target: Prostaglandin E2 receptor EP2 subtype (Homo sapiens, UniProt P43116); assay: Binding affinity for human prostanoid EP2 receptor
[4] = target: T2, Prostaglandin E2 receptor EP1 subtype (Homo sapiens, UniProt P34995); assay: Binding affinity for human prostanoid EP1 receptor
T2 sequence (P34995 whole entry): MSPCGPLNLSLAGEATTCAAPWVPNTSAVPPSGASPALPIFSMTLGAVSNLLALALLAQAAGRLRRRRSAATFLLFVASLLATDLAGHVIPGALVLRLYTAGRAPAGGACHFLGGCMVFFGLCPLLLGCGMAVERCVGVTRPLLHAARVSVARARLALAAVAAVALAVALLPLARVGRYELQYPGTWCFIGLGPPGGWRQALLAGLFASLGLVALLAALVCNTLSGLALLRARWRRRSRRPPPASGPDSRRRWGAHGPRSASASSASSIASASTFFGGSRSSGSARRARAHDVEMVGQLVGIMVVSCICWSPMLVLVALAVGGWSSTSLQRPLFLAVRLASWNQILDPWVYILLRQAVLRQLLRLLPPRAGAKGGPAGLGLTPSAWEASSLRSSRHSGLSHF

HEK293 [5] = assay: Inhibition of c-AMP production in HEK (EBNA) cells was determined by c-AMP assay; format: functional, HEK293-EBNA; details: Homo sapiens
Summary of the method: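 Functional cAMP read-out in HEK (EBNA) cells expressing the receptor: antagonism scored as reversal of EP3-mediated inhibition of cAMP production; EP2 activity scored as stimulation of cAMP production.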

[6] = Half life in rats after 10 mg/kg peroral and 5 mg/kg intravenous administration as sodium salts; format: ADME, organism-based; details: rat, in vivo
Summary of the method: (§1)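 Male Sprague–Dawley rats, 300–400 g. Oral bioavailability, clearance (mL/min/kg), Cmax (µM, with time of peak) and half-life derived from plasma profiles.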

[7] = Bioavailability in rat (dose 10 mg/kg p.o. and 5 mg/kg i.v.) (dosed as sodium salt); format: ADME, organism-based; details: in vivo, po; summary of the method: as §1
HEK293 [8] = assay: Stimulation of c-AMP production in HEK (EBNA) cells was determined by c-AMP assay; details: Homo sapiens
[9] = Clearance in rats after 10 mg/kg peroral and 5 mg/kg intravenous administration as sodium salts; format: ADME, organism-based; details: rat, in vivo; summary of the method: as §1
[10] = Maximum concentration in rats after 10 mg/kg peroral and 5 mg/kg intravenous administration as sodium salts; format: ADME, organism-based; details: rat, in vivo, po; summary of the method: as §1

Chain of Prostaglandin E2 receptor EP4 subtype (P35408 whole entry): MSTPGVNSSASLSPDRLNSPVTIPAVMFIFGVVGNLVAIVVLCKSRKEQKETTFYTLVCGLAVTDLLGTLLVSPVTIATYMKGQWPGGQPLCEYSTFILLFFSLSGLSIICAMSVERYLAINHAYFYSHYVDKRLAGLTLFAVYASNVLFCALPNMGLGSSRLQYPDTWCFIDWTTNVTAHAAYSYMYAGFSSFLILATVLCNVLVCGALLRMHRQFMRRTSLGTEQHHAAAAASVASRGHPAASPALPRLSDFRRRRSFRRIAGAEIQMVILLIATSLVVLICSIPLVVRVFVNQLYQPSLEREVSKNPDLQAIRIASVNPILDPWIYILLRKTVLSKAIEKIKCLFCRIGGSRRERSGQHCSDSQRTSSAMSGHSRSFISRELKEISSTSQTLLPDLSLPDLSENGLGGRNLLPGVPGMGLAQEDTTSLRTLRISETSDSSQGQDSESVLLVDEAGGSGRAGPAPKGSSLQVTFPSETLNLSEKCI
Chain of Prostaglandin E2 receptor EP2 subtype (P43116 whole entry): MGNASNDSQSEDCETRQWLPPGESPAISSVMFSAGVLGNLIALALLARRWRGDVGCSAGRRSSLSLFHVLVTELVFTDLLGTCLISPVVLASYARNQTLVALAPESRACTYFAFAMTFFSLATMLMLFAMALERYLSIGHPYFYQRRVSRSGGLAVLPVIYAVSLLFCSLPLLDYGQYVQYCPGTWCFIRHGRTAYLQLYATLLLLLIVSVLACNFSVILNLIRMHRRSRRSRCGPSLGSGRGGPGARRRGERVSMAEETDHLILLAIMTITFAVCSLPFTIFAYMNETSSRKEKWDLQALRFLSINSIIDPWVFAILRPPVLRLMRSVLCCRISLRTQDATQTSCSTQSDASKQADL

| SMILES | Ki [1] | Ki [2] | Ki [3] | Ki [4] | Kb (HEK293 [5]) | half-life [6] | bioavailability [7] | Kb (HEK293 [8]) | clearance [9] | Cmax [10] |
| --- | --- | --- | --- | --- | --- | --- | --- | --- | --- | --- |
| Cc1cccc(/C=C/Cc2ccccc2CC(=O)O)c1OCc1ccccc1.Cc1cccc(C/C=C/c2ccccc2CC(=O)O)c1OCc1ccccc1 | 3400 nM | 4300 nM | 2900 nM | 21000 nM | – | – | – | – | – | – |
| Cc1cccc(/C=C/Cc2cccc(/C=C/C(=O)O)c2)c1OCc1ccccc1.Cc1cccc(C/C=C/c2cccc(/C=C/C(=O)O)c2)c1OCc1ccccc1 | 2000 nM | 3100 nM | 630 nM | 21000 nM | – | – | – | – | – | – |
| CC(=O)c1ccc(OCc2ccccc2)c(/C=C/Cc2ccccc2/C=C/C(=O)O)c1.CC(=O)c1ccc(OCc2ccccc2)c(C/C=C/c2ccccc2/C=C/C(=O)O)c1 | 260 nM | 830 nM | 8700 nM | 2800 nM | – | – | – | – | – | – |
| Cc1cccc(/C=C/Cc2ccccc2/C=C/C(=O)O)c1OCc1ccccc1 | – | – | – | – | 17 nM | – | – | – | – | – |
| O=C(O)/C=C/c1ccccc1/C=C/c1ccccc1OCc1ccccc1 | 1400 nM | 2800 nM | 8 nM | 45000 nM | – | 2 h | 17% | 3 nM | 16 mL/min/kg | 1.7 µM |
| Cc1cccc(/C=C/Cc2ccccc2/C=C/C(=O)O)c1O | 10 nM | 1600 nM | 7300 nM | 68000 nM | 28 nM | – | – | – | – | – |
| COc1cccc(CCCc2ccccc2/C=C/C(=O)O)c1OCc1ccccc1 | 19 nM | 4300 nM | 1100 nM | > 9000 nM | 29 nM | – | – | – | – | – |
| COc1cc(/C=C\Cc2ccccc2/C=C/C(=O)O)ccc1OCc1ccccc1.COc1cc(C/C=C/c2ccccc2/C=C/C(=O)O)ccc1OCc1ccccc1 | 8 nM | 610 nM | 750 nM | > 20000 nM | 6 nM | – | – | – | – | – |
| Cc1cccc(/C=C/Cc2ccccc2/C=C/C(=O)O)c1OCc1c(Cl)cccc1Cl | 3 nM | 620 nM | 5400 nM | 6700 nM | 6 nM | 2 h | 74% | – | 5.8 mL/min/kg | 25 µM |
| Cc1cccc(/C=C/Cc2ccc(/C=C/C(=O)O)cc2)c1OCc1ccccc1.Cc1cccc(C/C=C\c2ccc(/C=C/C(=O)O)cc2)c1OCc1ccccc1 | 2900 nM | 5500 nM | 1700 nM | > 30000 nM | – | – | – | – | – | – |
| COc1ccc(/C=C/Cc2ccccc2/C=C/C(=O)O)cc1.COc1ccc(C/C=C/c2ccccc2/C=C/C(=O)O)cc1 | 68 nM | 6200 nM | 2500 nM | > 100000 nM | – | – | – | – | – | – |
| Cc1cccc(/C=C\Cc2ccccc2C(=O)O)c1OCc1ccccc1.Cc1cccc(C/C=C/c2ccccc2C(=O)O)c1OCc1ccccc1 | 2700 nM | 5700 nM | 7100 nM | 16000 nM | – | – | – | – | – | – |
| O=C(O)/C=C/c1ccccc1/C=C/Cc1cccc(CO)c1OCc1c(Cl)cccc1Cl.O=C(O)/C=C/c1ccccc1C/C=C/c1cccc(CO)c1OCc1c(Cl)cccc1Cl | 13 nM | 740 nM | 2500 nM | 7100 nM | – | – | – | – | – | – |
| Cc1cccc(/C=C/C(O)c2ccccc2/C=C/C(=O)O)c1OCc1c(Cl)cccc1Cl (configuration not stated) | 10 nM | 930 nM | 2100 nM | 3000 nM | 30 nM | – | – | – | – | – |
| O=C(O)/C=C/c1ccccc1/C=C/Cc1ccccc1.O=C(O)/C=C/c1ccccc1C/C=C/c1ccccc1 | 100 nM | 4400 nM | 1400 nM | > 100000 nM | – | – | – | – | – | – |
| Cc1cccc(C(O)/C=C/c2ccccc2/C=C/C(=O)O)c1OCc1c(Cl)cccc1Cl (configuration not stated) | 9 nM | 1000 nM | 3900 nM | 13000 nM | 30 nM | – | – | – | – | – |
| Cc1cccc(CCCc2ccccc2CCC(=O)O)c1OCc1ccccc1 | 65 nM | 440 nM | 940 nM | 23000 nM | – | – | – | – | – | – |
| Cc1cccc(/C=C/Cc2ccccc2/C=C/C(=O)O)c1OCc1ccccc1.Cc1cccc(C/C=C/c2ccccc2/C=C/C(=O)O)c1OCc1ccccc1 (stereo in doubt; 2a) | 13 nM | 1200 nM | 550 nM | – | – | – | – | – | – | – |
| Cc1cccc(CCCc2ccccc2/C=C/C(=O)O)c1OCc1ccccc1 | 13 nM | 2900 nM | 380 nM | > 10000 nM | 38 nM | – | – | – | – | – |
| O=C(O)/C=C/c1ccccc1/C=C/Cc1ccccc1OCc1ccccc1.O=C(O)/C=C/c1ccccc1C/C=C\c1ccccc1OCc1ccccc1 | 25 nM | 1000 nM | 680 nM | 24000 nM | 50 nM | – | – | – | – | – |
| Cc1cccc(/C=C/Cc2ccccc2/C=C/C(=O)O)c1OCc1ccccc1.Cc1cccc(C/C=C/c2ccccc2/C=C/C(=O)O)c1OCc1ccccc1 (stereo in doubt; 2a/3a) | 9 nM | 2000 nM | 860 nM | 19000 nM | 32 nM | 2 h | 97% | – | 10 mL/min/kg | 22 µM |
| O=C(O)/C=C/c1ccccc1/C=C/Cc1cccc(OCc2ccccc2)c1.O=C(O)/C=C/c1ccccc1C/C=C\c1cccc(OCc2ccccc2)c1 | 50 nM | 450 nM | 18 nM | 14000 nM | 62 nM | – | – | – | – | – |
| Cc1cccc(/C=C/Cc2ccccc2/C=C/C(=O)O)c1OCc1ccc(F)cc1 | 7 nM | 2400 nM | 4100 nM | 17000 nM | 4 nM | – | – | – | – | – |
